Consider three compounds from article PMC3940870 (Nature, 2013).

Molecules are shown by their SMILES.

In experiment [1] the test system is P. falciparum NF54 gametocytes. Nature of the experiment: Gametocyte viability assay. Format: cell-based. The settings on record: Plasmodium falciparum, NF54, 72 h, read-out: IC50, gametocyte viability. The method, boiled down: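 NF54 stage III–V gametocytes came from cultures cleared of asexual parasites with 50 mM N-acetyl-D-glucosamine for 3 days, then purified on a discontinuous Percoll gradient. Viability was read by a modified pLDH assay with resazurin substrate after 72-hr exposure. The 9-point series (0.1 nM–1 μM, 0.5 log10 steps) ran in quadruplicate over 2 plates and 2 parasite batches. Controls were 1 μM DHA (MIN) and vehicle (MAX). IC50 came from four-parameter nonlinear regression.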

Experiment [2] concerns P. berghei sporozoites expressing luciferase. The settings on record: 2.5 mg/kg; stated as known, no reference given; cited from earlier work.
Experiment [3] relates to P. falciparum schizonts (Dd2), reinvasion of RBCs. Kind of experiment: Physical disruption/merozoite release assay. The experiment is classed as cell-based, Plasmodium falciparum. The settings on record: ~5×IC50 imidazopyrazine or 1 μM E-64.

For `C[C@H]1[C@@H](O)O[C@@H]2O[C@@]3(C)CC[C@H]4[C@H](C)CC[C@@H]1[C@@]24OO3` [DHA, dihydroartemisinin], the IC50 in experiment [1] stood at 15.8 nM.

As for `O=C1C(O)=C([C@H]2CC[C@H](c3ccc(Cl)cc3)CC2)C(=O)c2ccccc21` [ATQ, atovaquone], the causal prophylactic protection in experiment [2] was 100%.

On to `CC(C)C[C@H](NC(=O)[C@H]1O[C@@H]1C(=O)O)C(=O)NCCCCN=C(N)N` [E-64], for which the “reinvasion parasitemia after mechanical rupture of treated schizonts” value in experiment [3] is 2–3%.

By IC50 is commonly meant the concentration needed to halve the response being measured.
